Here are results for three compounds from ChEMBL document CHEMBL2434878, “Synthesis and antimycobacterial activity of analogues of the bioactive natural products sampangine and cleistopholine” (Eur J Med Chem, 2013).

Test [1] concerns Mycobacterium tuberculosis. Briefly: Antimicrobial activity against multidrug-resistant Mycobacterium tuberculosis LAM-1 at 5 uM by Bactec 460 TB method relative to control. It is filed as functional. As to conditions: read-out: GI. The method, boiled down:
(§1)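 MDR clinical isolate LAM-1 was precultured in a BACTEC vial to growth index 300, then inoculated into a fresh vial with compound (dilutions made at 40-fold final in 7H9-10% OADC). 14CO2 release from 14C-palmitic acid was read daily.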

Test [2] has as its system Mycobacterium tuberculosis. The test is described as follows: Antimicrobial activity against multidrug-resistant Mycobacterium tuberculosis LAM-1 at 1 uM by Bactec 460 TB method relative to control. It is filed as functional. The settings on record: read-out: GI. The method in brief: as §1

Take `COc1ccc(-c2cc(O)c3c(c2)C(=O)c2ccccc2C3=O)cc1`: the inhibition of growth at 5 µM in test [1] came to 99%. The inhibition of growth at 1 µM in test [2] was determined as 90%.
In the same order, the values of `COc1ccc(-c2cc3c(c(/C=C/N(C)C)n2)C(=O)c2ccccc2C3=O)cc1` are 99% and 90%.
In the case of `COc1ccc(-c2cc3c4c(nccc4n2)-c2ccccc2C3=O)cc1`, the inhibition of growth at 5 µM in test [1] is 99%. Moreover, the inhibition of growth at 1 µM in test [2] came out at 90%.
